ChEMBL document CHEMBL1133607, “Nonpeptide analogues of dynorphin A(1-8): design, synthesis, and pharmacological evaluation of kappa-selective agonists” (J Med Chem, 2000)

Key:
[1] = target: Opioid receptors; mu & kappa (UniProt P41145+P35372); assay: Ratio of affinity towards mu and kappa opioid receptors; assay type: protein assay
Mu-type opioid receptor = Mu-type opioid receptor (Rattus norvegicus, UniProt P33535); assay: Displacement of [3H]diprenorphine from opioid receptor mu 1 on crude membrane fractions obtained from whole rat brain (minus cerebellum); assay type: tissue-based
Method in brief: (§1)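 Rat whole-brain (minus cerebellum) crude membranes, 1 mg protein/tube, in 50 mM Tris-HCl pH 7.4 with aprotinin, leupeptin and bacitracin. […] U50,488 and DADLE (300 nM each) saturate κ and δ sites; 1 µM DAMGO defines nonspecific binding. Compounds tested at 10^-11 to 10^-5 M. Ki values are the mean of three experiments in duplicate.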

[2] = target: Kappa-type opioid receptor (Cavia porcellus, UniProt P41144); assay: Displacement of [3H]-U-69,593 from Opioid receptor kappa 1 in guinea pig cerebellar.
[3] = target: Delta-type opioid receptor (Rattus norvegicus, UniProt P33533); assay: Displacement of [3H]diprenorphine opioid receptor delta 1 on crude membrane fractions obtained from the whole rat brain (minus cerebellum); assay type: tissue-based
Method in brief: as §1, with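 “DAMGO” for “DADLE”, “µ” for “δ”, “DPDPE” for “DAMGO”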

Cavia porcellus = organism: Cavia porcellus; assay: Ratio of affinity towards delta to kappa opioid receptor

Sequence of Delta-type opioid receptor (P33533 whole entry): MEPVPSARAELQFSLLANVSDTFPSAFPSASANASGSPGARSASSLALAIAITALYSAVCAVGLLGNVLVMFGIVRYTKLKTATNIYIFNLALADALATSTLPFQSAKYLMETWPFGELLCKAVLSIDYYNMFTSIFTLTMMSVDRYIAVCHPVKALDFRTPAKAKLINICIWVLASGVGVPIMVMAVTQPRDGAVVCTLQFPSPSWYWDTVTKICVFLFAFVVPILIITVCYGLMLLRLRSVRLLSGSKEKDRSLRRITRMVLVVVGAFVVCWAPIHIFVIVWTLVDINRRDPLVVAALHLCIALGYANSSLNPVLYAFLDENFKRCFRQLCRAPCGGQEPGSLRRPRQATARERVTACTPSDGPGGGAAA
Sequence of Kappa-type opioid receptor (P41144 whole entry): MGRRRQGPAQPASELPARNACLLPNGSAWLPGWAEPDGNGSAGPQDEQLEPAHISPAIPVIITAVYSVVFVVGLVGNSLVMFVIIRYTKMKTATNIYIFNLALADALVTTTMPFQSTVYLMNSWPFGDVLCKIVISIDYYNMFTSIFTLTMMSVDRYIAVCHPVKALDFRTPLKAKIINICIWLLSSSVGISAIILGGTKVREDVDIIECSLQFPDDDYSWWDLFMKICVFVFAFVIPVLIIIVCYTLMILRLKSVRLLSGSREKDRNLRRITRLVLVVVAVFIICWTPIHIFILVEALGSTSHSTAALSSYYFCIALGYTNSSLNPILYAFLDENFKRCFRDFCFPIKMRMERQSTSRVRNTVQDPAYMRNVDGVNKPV
Sequence of Opioid receptors; mu & kappa (P35372 whole entry, looked up): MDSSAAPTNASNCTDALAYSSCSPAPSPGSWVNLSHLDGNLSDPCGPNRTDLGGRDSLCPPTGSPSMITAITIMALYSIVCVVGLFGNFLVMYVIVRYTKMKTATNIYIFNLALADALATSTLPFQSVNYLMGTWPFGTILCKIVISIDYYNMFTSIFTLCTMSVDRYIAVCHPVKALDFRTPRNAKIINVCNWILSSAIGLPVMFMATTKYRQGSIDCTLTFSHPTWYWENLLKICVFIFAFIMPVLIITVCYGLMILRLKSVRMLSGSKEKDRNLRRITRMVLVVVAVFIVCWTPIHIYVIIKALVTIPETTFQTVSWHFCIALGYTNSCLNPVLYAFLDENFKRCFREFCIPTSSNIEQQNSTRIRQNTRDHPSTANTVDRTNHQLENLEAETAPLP
Sequence of Opioid receptors; mu & kappa (P41145 whole entry, looked up): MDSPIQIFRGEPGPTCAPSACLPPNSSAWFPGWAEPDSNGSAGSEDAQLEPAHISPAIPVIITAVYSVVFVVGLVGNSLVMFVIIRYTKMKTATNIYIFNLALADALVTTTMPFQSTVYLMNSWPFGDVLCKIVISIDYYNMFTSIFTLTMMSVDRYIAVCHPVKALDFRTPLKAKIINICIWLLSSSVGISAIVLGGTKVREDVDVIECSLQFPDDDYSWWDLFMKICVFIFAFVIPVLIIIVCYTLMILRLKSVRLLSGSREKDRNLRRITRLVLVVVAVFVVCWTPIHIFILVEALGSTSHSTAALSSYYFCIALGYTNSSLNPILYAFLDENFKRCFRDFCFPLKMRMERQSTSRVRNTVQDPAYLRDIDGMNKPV
Sequence of Mu-type opioid receptor (P33535 whole entry): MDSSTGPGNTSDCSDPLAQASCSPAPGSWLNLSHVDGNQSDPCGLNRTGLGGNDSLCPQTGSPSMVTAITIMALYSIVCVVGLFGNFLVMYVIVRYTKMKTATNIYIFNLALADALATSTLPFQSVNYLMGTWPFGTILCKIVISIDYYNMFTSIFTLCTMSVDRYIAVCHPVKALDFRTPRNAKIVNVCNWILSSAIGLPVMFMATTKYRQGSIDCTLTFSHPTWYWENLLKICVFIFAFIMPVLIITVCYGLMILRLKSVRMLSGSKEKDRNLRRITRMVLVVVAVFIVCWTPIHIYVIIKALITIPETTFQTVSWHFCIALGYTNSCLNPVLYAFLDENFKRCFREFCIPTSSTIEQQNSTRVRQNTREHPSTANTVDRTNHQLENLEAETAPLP

| Compound | Selectivity ratio [1] | Ki (Mu-type opioid receptor) [µM] | Ki [2] [µM] | Ki [3] [µM] | Selectivity ratio (Cavia porcellus) |
| --- | --- | --- | --- | --- | --- |
| CC(C)CC(NC(=O)[C@]1(c2ccccc2)CC1CN1CC[C@@]2(C)c3cc(O)ccc3CC1C2C)C(=O)NCCCCN=C(N)N (stereo partly drawn) | 11.8 | 2.95 | 0.25 | – | – |
| CC(C)CC(NC(=O)[C@]1(c2ccccc2)CC1CN1CC[C@@]2(C)c3cc(O)ccc3CC1C2C)C(=O)NCCCCCCN=C(N)N (stereo partly drawn) | 18.9 | 2.63 | 0.139 | 2.83 | 20.3 |
| CC(C)CC(NC(=O)CNC(=O)[C@]1(c2ccccc2)CC1CN1CC[C@@]2(C)c3cc(O)ccc3CC1C2C)C(=O)NCCCCCCN=C(N)N (stereo partly drawn) | 94.3 | – | – | – | 84.2 |
| CC(C)CC(NC(=O)CNC(=O)[C@]1(c2ccccc2)CC1CN1CC[C@@]2(C)c3cc(O)ccc3CC1C2C)C(=O)NCCCCN (stereo partly drawn) | 49.1 | 13.2 | 0.27 | 10.5 | 38.7 |
| CCCC(=N)NCCCCNC(=O)C(CC(C)C)NC(=O)CNC(=O)[C@]1(c2ccccc2)CC1CN1CC[C@@]2(C)c3cc(O)ccc3CC1C2C (stereo partly drawn) | 100 | 6.78 | 0.0678 | 7.28 | 107 |
| CCC(=N)NCCCCNC(=O)C(CC(C)C)NC(=O)CNC(=O)[C@]1(c2ccccc2)CC1CN1CC[C@@]2(C)c3cc(O)ccc3CC1C2C (stereo partly drawn) | 42.6 | 7.48 | 0.176 | 9.7 | 55.2 |
| CCC(=N)NCCCCCCNC(=O)C(CC(C)C)NC(=O)CNC(=O)[C@]1(c2ccccc2)CC1CN1CC[C@@]2(C)c3cc(O)ccc3CC1C2C (stereo partly drawn) | 89.8 | 4.21 | 0.0469 | 5.06 | 108 |
| CC(C)CC(NC(=O)[C@]1(c2ccccc2)CC1CN1CC[C@@]2(C)c3cc(O)ccc3CC1C2C)C(=O)NCCCN=C(N)N (stereo partly drawn) | 8.7 | 2.43 | 0.28 | – | – |
| CC(C)CC(NC(=O)CNC(=O)[C@]1(c2ccccc2)CC1CN1CC[C@@]2(C)c3cc(O)ccc3CC1C2C)C(=O)NCCCCCNC(=N)N (stereo partly drawn) | – | 3.85 | 0.0475 | 3.48 | – |
| CCC(=N)NCCCCNC(=O)C(CC(C)C)NC(=O)[C@]1(c2ccccc2)CC1CN1CC[C@@]2(C)c3cc(O)ccc3CC1C2C (stereo partly drawn) | 11.5 | 2.2 | 0.192 | – | – |
| CC(C)CC(NC(=O)[C@]1(c2ccccc2)CC1CN1CC[C@@]2(C)c3cc(O)ccc3CC1C2C)C(=O)NCCCN (stereo partly drawn) | 11.5 | 4.22 | 0.367 | – | – |
| CCCCC(=N)NCCCCNC(=O)C(CC(C)C)NC(=O)[C@]1(c2ccccc2)CC1CN1CC[C@@]2(C)c3cc(O)ccc3CC1C2C (stereo partly drawn) | 18.3 | 2.13 | 0.116 | – | – |
| CCCC(=N)NCCCCCNC(=O)C(CC(C)C)NC(=O)CNC(=O)[C@]1(c2ccccc2)CC1CN1CC[C@@]2(C)c3cc(O)ccc3CC1C2C (stereo partly drawn) | 110 | 7.19 | 0.0653 | 5.21 | 79.8 |
| CCCCC(=N)NCCCNC(=O)C(CC(C)C)NC(=O)[C@]1(c2ccccc2)CC1CN1CC[C@@]2(C)c3cc(O)ccc3CC1C2C (stereo partly drawn) | 16 | 2.23 | 0.139 | – | – |
| CC(C)CC(NC(=O)CNC(=O)[C@]1(c2ccccc2)CC1CN1CC[C@@]2(C)c3cc(O)ccc3CC1C2C)C(=O)NCCCN (stereo partly drawn) | 57 | 16.1 | 0.282 | 10.6 | 37.6 |
| CCCC(=N)NCCCCCCNC(=O)C(CC(C)C)NC(=O)[C@]1(c2ccccc2)CC1CN1CC[C@@]2(C)c3cc(O)ccc3CC1C2C (stereo partly drawn) | 15.6 | 1.9 | 0.122 | 3.46 | 28.4 |
| CC(C)CC(NC(=O)CNC(=O)[C@]1(c2ccccc2)CC1CN1CC[C@@]2(C)c3cc(O)ccc3CC1C2C)C(=O)NCCCCCN (stereo partly drawn) | 44.4 | 10.9 | 0.246 | 9.58 | 38.9 |
| CC(C)CC(NC(=O)CNC(=O)[C@]1(c2ccccc2)CC1CN1CC[C@@]2(C)c3cc(O)ccc3CC1C2C)C(=O)NCCCCCN=C(N)N (stereo partly drawn) | 81.1 | – | – | – | 73.1 |
| CC(C)CC(NC(=O)CNC(=O)[C@]1(c2ccccc2)CC1CN1CC[C@@]2(C)c3cc(O)ccc3CC1C2C)C(=O)NCCCCCCN (stereo partly drawn) | 101 | 8.07 | 0.0796 | 6.05 | 76 |
| CC(C)CC(NC(=O)[C@]1(c2ccccc2)CC1CN1CC[C@@]2(C)c3cc(O)ccc3CC1C2C)C(=O)NCCCCCN (stereo partly drawn) | 11.8 | 3.25 | 0.277 | – | – |
